Only some compounds are listed: those with a hit (about 3.1% of all), similar ones and a draw of the others.
OX1R antag-1: antagonists of human orexin 1 receptor (OX1R) | hit rate 1.8% among 330,000 | AID 485270 | inhibition, % at 6.6 µM | O43613 | OX1R-expressing cells, FRET antagonist read-out; in the data active = inhibition mostly above about 38%, no sharp cut-off; inactive = mostly below about 40%
OX1R antag-2: human HCRTR1 antagonism; O43613; CHO/OX1R cells, Fluo-8 calcium fluorescence, orexin A; inhibition, % at 5 µM; hit rate 0.43% among 330,000; AID 434989;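 active = inhibition above its plate's threshold, mean inhibition of all tested compounds on the plate plus 3 SD, cut at about 37% in these data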
GalR3 antag: human GalR3 antagonism | O60755 | HEK293 GalR3-CNG cAMP membrane potential fluorescence; galR3 body fused to GalR1 C-terminus | inhibition, % at 3 µM | hit rate 0.44% among 360,000 | AID 651719;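 active = inhibition above the screen-wide average plus 3 SD, cut at about 13% in these data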;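 note: forskolin and galanin both at EC90 stimulate the cells; cAMP rise reported by CNG channel membrane potential dye signal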
CHO parental Ca: counter-screen for OX1R antagonists: effect in parental CHO cells; parental CHO-K1, ATP-induced calcium, Fluo-8 fluorescence; inhibition, % at 5.6 µM; hit rate 0.63% among 330,000;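 active = inhibition above that plate's mean sample inhibition plus 3 SD, cut at about 26% in these data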
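Material: parental CHO cells / Compound: single nominal dose of 5.6 µM per compound / Signal: Fluo-8 fluorescence / Replicates: singlicate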
GPR7 antag: antagonists of human GPR7 (neuropeptides B/W receptor 1) | AID 1861 | hit rate 1.1% among 290,000 | inhibition, % at 4.4 µM | P48145 | GPR7-expressing cells, fluorescence antagonist assay; in the data active = inhibition above about 16%, passing the limit was not always enough;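 note: cells stimulated with the agonist NPW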
Target sequence (P48145 whole entry, looked up): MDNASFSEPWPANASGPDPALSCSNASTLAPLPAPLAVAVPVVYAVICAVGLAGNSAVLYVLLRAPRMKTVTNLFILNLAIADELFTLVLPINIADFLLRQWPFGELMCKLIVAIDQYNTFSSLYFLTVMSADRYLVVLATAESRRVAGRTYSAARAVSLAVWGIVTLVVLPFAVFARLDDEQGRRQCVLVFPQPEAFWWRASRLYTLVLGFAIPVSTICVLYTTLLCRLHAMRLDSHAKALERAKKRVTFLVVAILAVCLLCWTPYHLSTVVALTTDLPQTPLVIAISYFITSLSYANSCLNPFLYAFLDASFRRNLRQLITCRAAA
Large screens that a line does not name were inactive.

CCOc1ccccc1CNC(=O)c1cc2oc3ccccc3c2n1CC	OX1R antag-1 53
O=C(N/N=C/C(Br)=C\c1ccccc1)c1cccs1	OX1R antag-1 40
C=CCN(CC=C)S(=O)(=O)c1ccc(NC(=S)NC(=O)/C=C/c2ccc(C)cc2)cc1	CHO parental Ca 36
C/C(=N\NC(=O)CCc1c[nH]c2ccccc12)c1ccc([N+](=O)[O-])cc1	OX1R antag-1 59
Nc1nc2cc3c(cc2cc1C(=O)NCCc1c[nH]c2ccccc12)OCO3	none (no result: OX1R antag-1, OX1R antag-2, CHO parental Ca, GPR7 antag)
Cc1cc2nc(SCCOC(=O)Nc3ccccc3)nc(C)c2cc1C	OX1R antag-1 71.6
CCN(Cc1ccccc1)C(=O)COc1cc(=O)n(CC)c2ccccc12	OX1R antag-1 57.8
Cc1ccccc1OCCC(=O)OCC(=O)NC1CCS(=O)(=O)C1 (stereo not given)	none (no result: GPR7 antag)
NS(=O)(=O)c1ccc(NC2=CC(=O)C(=O)c3ccccc32)cc1	OX1R antag-1 60
O=C(NCc1ccccc1CN1CCCC1)c1ccc(Cl)c(N2CCCC2=O)c1	none (no result: GPR7 antag)
COc1cc(C(=O)NC(C)Cc2ccccn2)ccc1OC1CCN(C(C)=O)CC1 (stereo not given)	none (no result: OX1R antag-1, OX1R antag-2, CHO parental Ca)
CC(C)OC(=O)NCCOC(=O)Nc1cccc(Cl)c1	OX1R antag-2 48.2, CHO parental Ca 36.5
O=P(OC1CCCCC1)(OC1CCCCC1)C(O)c1c(Cl)cccc1Cl (stereo not given)	OX1R antag-1 45
Cc1cc(C)nc(NC(=O)c2ccc(C)c([N+](=O)[O-])c2)n1	none
COc1ccccc1Nc1nc(-c2cccnc2)cs1	OX1R antag-1 38
COc1cc(CCC(=O)N2CCN(c3ccc([N+](=O)[O-])cc3)CC2)cc(OC)c1OC	none
COc1cccc(C(=O)NC2CC3CCC(C2)N3Cc2ccccc2)c1 (stereo not given)	none
Cc1csc(NC(=O)COCC(=O)O)c1-c1nc2ccccc2s1	OX1R antag-1 53
O=C1OCC2=C1C(c1ccc(F)cc1)c1cc3c(cc1N2)OCO3 (stereo not given)	GPR7 antag 18.6 (no result: OX1R antag-1, OX1R antag-2, CHO parental Ca)
CC(C)OC(=O)NC(C)(C)COC(=O)Nc1cccc(Cl)c1	CHO parental Ca 35.1
CC(C)(CCO)Nc1ncnc2onc(-c3ccc(F)cc3)c12	none
Cc1ccccc1NC(=O)COc1coc(CN2CCN(c3ccccc3)CC2)cc1=O	none (no result: GPR7 antag)
O=C(C(=O)N1CCN(S(=O)(=O)c2ccc(OC(F)(F)F)cc2)CC1)c1cccc(C(F)(F)F)c1	none (no result: OX1R antag-1, OX1R antag-2, CHO parental Ca, GPR7 antag)
COc1ccc(C(OCC(O)CNC(C)c2ccccc2)c2ccc(OC)cc2)cc1 (stereo not given)	none
N#C/C(=C\c1ccc(Sc2nc3ccccc3[nH]2)o1)c1ccccc1	OX1R antag-1 74, OX1R antag-2 56
O=C(NCCCN1CCOCC1)c1cccc(S(=O)(=O)Nc2ccccc2Cl)c1	none
O=C(CC1C(=O)NCCN1Cc1ccccn1)NCCc1ccccc1F (stereo not given)	none
CC(=O)Nc1ccc(NC(=O)C(NS(=O)(=O)c2cccc3nsnc23)C(C)C)cc1 (stereo not given)	OX1R antag-1 56
CCc1ccccc1N(C1=NCCCS1)S(=O)(=O)c1ccc(C(C)(C)C)cc1	OX1R antag-1 51
COCCCNC(=O)/C(C#N)=C/c1c(N2CCN(C)CC2)nc2ccccn2c1=O	OX1R antag-1 47
C[C@]1(C2CCCC2)Cc2cc(OCC(=O)O)c(Cl)c(Cl)c2C1=O	none (no result: GPR7 antag)
O=C1c2ccccc2C(=O)c2c1cccc2N1CCCC1	none
O=C(Cn1ccccc1=S)c1ccc(Cl)c(Cl)c1	none (no result: GPR7 antag)
CCOc1ccc(-c2nc(CSCC(=O)N3CCN(c4cccc(OC)c4)CC3)c(C)o2)cc1	OX1R antag-1 54, OX1R antag-2 44, CHO parental Ca 75 (no result: GalR3 antag)
O=C(CCc1c[nH]c2ccccc12)Nc1ccc(Nc2ccccc2)cc1	none (no result: OX1R antag-1, OX1R antag-2, CHO parental Ca, GPR7 antag)
CC(=O)Nc1nc2cccc([N+](=O)[O-])c2s1	OX1R antag-1 74
C/C(=N\Nc1cccc([N+](=O)[O-])c1)c1cc(F)ccc1O	OX1R antag-1 67.9
CCCCNc1nc(CC)c2c(c1C#N)CCCC2	none
COc1ccc(/C=C/c2n[nH]c(=O)c(C#N)c2C)cc1	OX1R antag-1 43
Cc1ccc(/C=C/S(=O)(=O)NCC(=O)OCC(=O)NCc2ccccc2)cc1	none
COC(=O)[C@H](Cc1ccccc1)N1C/C=C\COc2c(Cl)cc(Cl)cc2S1(=O)=O	OX1R antag-1 32 (no result: GPR7 antag)
O=C(N/N=C\c1cn(-c2ccccc2)nc1-c1ccccc1)c1ccc2c(c1)OCO2	OX1R antag-1 77
CC(C)(C)c1ccc(S(=O)(=O)Nc2ccccn2)cc1	none

High-throughput results from PubChem BioAssay.
